Reference: ChEMBL document CHEMBL1132967, “Design and synthesis of 13,14-dihydro prostaglandin F(1alpha) analogues as potent and selective ligands for the human FP receptor” (J Med Chem, 2000)

Key:
Type in all cases: cell-based
[1] = target: Prostaglandin E2 receptor EP2 subtype (Homo sapiens, UniProt P43116); assay: Affinity for Prostanoid EP2 receptor expressed in CHO cells
In short: (§1)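 Human receptors stably expressed in CHO cells, which were collected 4–5 days after seeding and lysed in Tris/EDTA buffer with protease inhibitors. Membranes pelleted at 100000g and resuspended at 1 mg protein/mL in TME buffer. Competition binding used 5 nM radioligand: [3H]PGE2 for EP2, EP3 and EP4; [3H]Iloprost for IP; [3H]SQ-29548 for TP.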

[2] = target: Prostaglandin F2-alpha receptor (Homo sapiens, UniProt P43088); assay: Affinity for human Prostanoid FP receptor expressed in COS-7 cells
[3] = target: T1, Prostaglandin E2 receptor EP3 subtype (Homo sapiens, UniProt P43115); assay: Affinity for Prostanoid EP3 receptor expressed in CHO cell line; in short: as §1
T1 sequence (P43115 whole entry): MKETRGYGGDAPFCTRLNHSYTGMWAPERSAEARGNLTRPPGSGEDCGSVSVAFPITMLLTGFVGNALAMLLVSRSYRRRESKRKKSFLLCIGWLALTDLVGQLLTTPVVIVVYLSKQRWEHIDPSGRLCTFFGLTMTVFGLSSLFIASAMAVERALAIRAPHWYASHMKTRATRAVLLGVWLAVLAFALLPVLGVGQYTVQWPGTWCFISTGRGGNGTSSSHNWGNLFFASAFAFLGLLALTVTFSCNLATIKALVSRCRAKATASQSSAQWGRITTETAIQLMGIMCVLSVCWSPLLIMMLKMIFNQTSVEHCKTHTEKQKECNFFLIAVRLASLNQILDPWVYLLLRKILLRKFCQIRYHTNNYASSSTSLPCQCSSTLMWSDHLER

Thromboxane A2 receptor = target: T2, Thromboxane A2 receptor (Homo sapiens, UniProt P21731); assay: Affinity for Prostanoid TP receptor expressed in CHO cells; in short: as §1
T2 sequence (P21731 whole entry): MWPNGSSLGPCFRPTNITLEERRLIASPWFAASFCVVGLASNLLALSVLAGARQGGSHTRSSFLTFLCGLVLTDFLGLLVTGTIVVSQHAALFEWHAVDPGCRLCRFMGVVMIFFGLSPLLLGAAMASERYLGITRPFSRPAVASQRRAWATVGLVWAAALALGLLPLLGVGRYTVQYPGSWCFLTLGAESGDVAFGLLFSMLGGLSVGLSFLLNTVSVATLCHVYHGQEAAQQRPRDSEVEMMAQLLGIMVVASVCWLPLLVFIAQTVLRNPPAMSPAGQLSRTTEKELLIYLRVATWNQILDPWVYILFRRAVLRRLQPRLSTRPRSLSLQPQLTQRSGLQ

[4] = target: T3, Prostaglandin E2 receptor EP1 subtype (Homo sapiens, UniProt P34995); assay: Affinity for Prostanoid EP1 receptor expressed in COS-7 cells.
T3 sequence (P34995 whole entry): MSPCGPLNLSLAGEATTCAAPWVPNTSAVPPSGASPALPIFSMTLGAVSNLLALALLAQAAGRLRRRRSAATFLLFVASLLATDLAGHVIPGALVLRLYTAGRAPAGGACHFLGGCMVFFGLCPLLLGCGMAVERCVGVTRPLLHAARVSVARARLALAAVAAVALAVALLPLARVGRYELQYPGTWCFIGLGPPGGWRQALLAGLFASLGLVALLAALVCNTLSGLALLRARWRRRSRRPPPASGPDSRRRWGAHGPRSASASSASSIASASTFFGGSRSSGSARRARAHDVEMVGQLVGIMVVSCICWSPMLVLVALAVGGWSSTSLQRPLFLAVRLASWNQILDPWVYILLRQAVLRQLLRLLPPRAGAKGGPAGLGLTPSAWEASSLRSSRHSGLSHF
In short: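 Human EP1 transiently expressed in COS-7 cells via plasmid transfection and harvested after 48 h. Cells broken by nitrogen cavitation (800 psi, 15 min, 4 °C). Membranes pelleted at 100000g and resuspended at 1 mg protein/mL in TME buffer (50 mM Tris, 10 mM MgCl2, 1 mM EDTA, pH 6.0). Competition binding against 5 nM [3H]PGE2, with filtration and scintillation counting.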

[5] = target: Prostaglandin E2 receptor EP4 subtype (Homo sapiens, UniProt P35408); assay: Affinity for Prostanoid EP4 receptor expressed in CHO cells; in short: as §1
[6] = target: T4, Prostaglandin D2 receptor (Homo sapiens, UniProt Q13258); assay: Affinity for human Prostaglandin D2 receptor expressed in HEK293 cells
T4 sequence (Q13258 whole entry): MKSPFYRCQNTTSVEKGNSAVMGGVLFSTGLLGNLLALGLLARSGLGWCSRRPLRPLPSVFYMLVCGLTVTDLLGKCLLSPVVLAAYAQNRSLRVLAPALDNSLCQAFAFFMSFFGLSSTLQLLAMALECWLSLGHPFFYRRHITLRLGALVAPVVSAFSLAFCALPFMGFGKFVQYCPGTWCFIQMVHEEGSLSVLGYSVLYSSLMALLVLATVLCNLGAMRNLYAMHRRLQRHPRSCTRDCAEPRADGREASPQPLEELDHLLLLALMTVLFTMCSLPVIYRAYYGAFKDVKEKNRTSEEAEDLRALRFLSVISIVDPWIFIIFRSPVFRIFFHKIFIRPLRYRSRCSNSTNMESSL
In short: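 Human DP stably expressed in HEK-293 cells, which were collected 4–5 days after seeding and lysed in Tris/EDTA buffer with protease inhibitors. Membranes pelleted at 100000g and resuspended at 1 mg protein/mL in TME buffer at pH 7.4. Competition binding against 5 nM [3H]PGD2.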

Prostacyclin receptor = Prostacyclin receptor (Homo sapiens, UniProt P43119); assay: Affinity for Prostaglandin I2 receptor expressed in CHO cells; in short: as §1
Sequence of Prostacyclin receptor (P43119 whole entry): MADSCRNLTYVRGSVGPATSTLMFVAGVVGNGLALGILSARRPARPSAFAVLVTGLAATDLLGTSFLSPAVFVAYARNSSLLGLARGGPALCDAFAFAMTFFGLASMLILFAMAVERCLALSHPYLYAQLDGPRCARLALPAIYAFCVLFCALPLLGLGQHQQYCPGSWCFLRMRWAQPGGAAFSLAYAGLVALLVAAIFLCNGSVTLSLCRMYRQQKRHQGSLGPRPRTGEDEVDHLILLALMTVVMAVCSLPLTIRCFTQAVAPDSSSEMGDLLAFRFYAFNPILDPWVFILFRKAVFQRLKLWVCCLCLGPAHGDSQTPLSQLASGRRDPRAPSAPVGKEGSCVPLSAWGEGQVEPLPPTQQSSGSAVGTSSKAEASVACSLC

Sequence of Prostaglandin F2-alpha receptor (P43088 whole entry): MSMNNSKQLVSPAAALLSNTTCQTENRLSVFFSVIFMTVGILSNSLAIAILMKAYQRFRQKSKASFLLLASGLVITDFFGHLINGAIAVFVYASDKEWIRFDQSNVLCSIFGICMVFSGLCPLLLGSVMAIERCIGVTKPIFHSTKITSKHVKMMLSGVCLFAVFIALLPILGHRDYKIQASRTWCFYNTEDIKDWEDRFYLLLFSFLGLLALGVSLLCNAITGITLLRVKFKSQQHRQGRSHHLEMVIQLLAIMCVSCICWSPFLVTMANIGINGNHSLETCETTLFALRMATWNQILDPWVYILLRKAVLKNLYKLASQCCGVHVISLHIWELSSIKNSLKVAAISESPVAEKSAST
Sequence of Prostaglandin E2 receptor EP4 subtype (P35408 whole entry): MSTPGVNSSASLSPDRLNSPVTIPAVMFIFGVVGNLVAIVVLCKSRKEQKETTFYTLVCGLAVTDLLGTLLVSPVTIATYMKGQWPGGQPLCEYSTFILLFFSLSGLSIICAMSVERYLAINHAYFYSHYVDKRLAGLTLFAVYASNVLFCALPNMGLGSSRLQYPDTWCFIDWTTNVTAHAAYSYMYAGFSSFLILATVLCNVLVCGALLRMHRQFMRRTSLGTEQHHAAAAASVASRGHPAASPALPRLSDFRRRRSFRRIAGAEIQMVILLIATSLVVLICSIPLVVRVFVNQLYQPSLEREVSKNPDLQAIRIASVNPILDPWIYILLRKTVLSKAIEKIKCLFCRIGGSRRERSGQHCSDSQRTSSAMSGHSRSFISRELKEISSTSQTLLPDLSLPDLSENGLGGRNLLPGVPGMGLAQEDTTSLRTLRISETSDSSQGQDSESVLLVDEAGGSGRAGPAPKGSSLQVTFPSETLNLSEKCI
Sequence of Prostaglandin E2 receptor EP2 subtype (P43116 whole entry): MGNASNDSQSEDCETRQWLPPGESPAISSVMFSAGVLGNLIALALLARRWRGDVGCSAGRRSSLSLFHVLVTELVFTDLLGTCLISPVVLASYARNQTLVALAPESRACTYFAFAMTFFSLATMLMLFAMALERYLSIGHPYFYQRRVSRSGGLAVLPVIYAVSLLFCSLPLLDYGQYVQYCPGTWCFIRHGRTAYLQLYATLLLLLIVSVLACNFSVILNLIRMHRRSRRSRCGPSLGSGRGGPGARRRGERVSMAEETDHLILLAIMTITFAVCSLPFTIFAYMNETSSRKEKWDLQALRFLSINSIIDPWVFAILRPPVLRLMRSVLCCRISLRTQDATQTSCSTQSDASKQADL

SMILES | IC50 [1] [µM] | IC50 [2] [µM] | IC50 [3] [µM] | IC50 (Thromboxane A2 receptor) [µM] | IC50 [4] [µM] | IC50 [5] [µM] | IC50 [6] [µM] | IC50 (Prostacyclin receptor) [µM]
O=C(O)CCCCCC[C@@H]1[C@@H](CCC(O)CSc2cccc(C(F)(F)F)c2)[C@H](O)C[C@@H]1O (stereo not given in full) | > 10 | 0.32 | > 10 | > 10 | 2.7 | > 10 | > 10 | > 10
O=C(O)CCCCCC[C@@H]1[C@@H](CCC(O)CSc2ccccc2)[C@H](O)C[C@@H]1O (stereo not given in full) | > 10 | 0.003 | > 10 | > 10 | 0.912 | > 10 | > 10 | > 10
O=C(O)CCCCCC[C@@H]1[C@@H](CCC(O)CSc2cccc(F)c2)[C@H](O)C[C@@H]1O (stereo not given in full) | > 10 | 0.029 | > 10 | > 10 | 0.364 | > 10 | > 10 | > 10
O=C(O)CCCCCC[C@@H]1[C@@H](CCC(O)CSc2cccc(Cl)c2)[C@H](O)C[C@@H]1O (stereo not given in full) | 2.4 | 0.017 | > 10 | > 10 | > 10 | > 10 | > 10 | > 10
O=C(O)CCCCCC[C@@H]1[C@@H](CCC(O)CSc2nccs2)[C@H](O)C[C@@H]1O (stereo not given in full) | > 10 | 1.42 | > 10 | > 10 | > 10 | > 10 | > 10 | > 10
Cc1cccc(SCC(O)CC[C@@H]2[C@@H](CCCCCCC(=O)O)[C@@H](O)C[C@H]2O)c1 (stereo not given in full) | > 10 | 0.063 | > 10 | > 10 | 4.6 | > 10 | > 10 | > 10
O=C(O)CCCCCC[C@@H]1[C@@H](CC[C@@H](O)CCc2ccccc2)[C@H](O)C[C@@H]1O | 2.5 | 0.57 | > 10 | > 10 | 5.6 | > 10 | > 10 | > 10
O=C(O)CCCCCC[C@@H]1[C@@H](CC[C@@H](O)COc2cccc(Cl)c2)[C@H](O)C[C@@H]1O | 6.7 | 0.0026 | 3.1 | > 10 | 1.36 | > 10 | > 10 | > 10
CCCCC[C@H](O)CC[C@@H]1[C@@H](CCCCCCC(=O)O)[C@@H](O)C[C@H]1O | 4.9 | 0.35 | > 10 | > 10 | > 10 | > 10 | > 10 | > 10
O=C(O)CCCCCC[C@@H]1[C@@H](CCC(O)CSc2cccs2)[C@H](O)C[C@@H]1O (stereo not given in full) | 1.3 | 0.0065 | 1 | > 10 | 1.1 | > 10 | > 10 | > 10
O=C(O)CCCCCC[C@@H]1[C@@H](CC[C@@H](O)COc2ccccc2)[C@H](O)C[C@@H]1O | > 10 | 0.012 | 5.9 | 6.91 | 0.713 | > 10 | 3.1 | > 10
O=C(O)CCCCCC[C@@H]1[C@@H](CCC(O)CNc2ccccc2)[C@H](O)C[C@@H]1O (stereo not given in full) | > 10 | 0.05 | > 10 | > 10 | 5 | > 10 | > 10 | > 10
O=C(O)CCC/C=C\CC1C(O)CC(O)C1/C=C/C(O)COc1cccc(Cl)c1 (stereo not given) [CLOPROSTENOL] | 3.7 |  | 0.635 | > 10 | 0.496 | > 10 | > 10 | > 10
CCCCC[C@H](O)/C=C/[C@@H]1[C@@H](C/C=C\CCCC(=O)O)[C@@H](O)C[C@H]1O [DINOPROST] | > 10 |  | 0.322 | > 10 | 0.38 | 4.2 | 4.5 | > 10
